From ChEMBL document CHEMBL1137467, “Synthesis and structure-activity relationships of novel 1-arylmethyl-3-aryl-1H-pyrazole-5-carbohydrazide derivatives as potential agents against A549 lung cancer cells” (Bioorg Med Chem, 2007)
Activity calls are given as the source filed them. No cut-off for these calls is given here.

Experiments:
[1] = Lipophilicity, log P of the compound; format: physicochemical; conditions: octanol/water
A549 [2] = experiment: Growth inhibition of human A549 cells after 48 hrs; format: functional, cell-based; conditions: A549, 24 h, in the assay text read “after 24 hrs” for “after 48 hrs”
A549 [3] = experiment: Reduction of cell viability of human A549 cells at 40 uM after 24 hrs by MTT assay; format: functional
Method in brief: (§1)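 Compounds dissolved in DMSO, final DMSO below 0.1% (v/v) in culture medium. Cells seeded in 96-well plates and treated at 10–80 μM for 24 or 48 h. Viability by MTT assay with absorbance read at 570 nm. Controls were untreated medium and 0.1% DMSO vehicle.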

A549 [4] = experiment: Growth inhibition of human A549 cells after 24 hrs; format: functional, cell-based; conditions: A549, 48 h, in the assay text read “after 48 hrs” for “after 24 hrs”; method in brief: as §1
A549 [5] = experiment: Reduction of cell viability of human A549 cells at 80 uM after 48 hrs by MTT assay; format: functional; method in brief: as §1
A549 [6] = experiment: Effect on nuclear fragmentation in human A549 cells at 40 uM after 48 hrs by AO staining method; format: functional, cell-based
Method in brief: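 Cells cultured 48 h in fresh medium with 0 or 40 μM compound, then stained with 5 μg/ml acridine orange at room temperature. Chromatin condensation and DNA fragmentation imaged by laser scanning confocal/fluorescence microscopy. Images representative of three independent experiments.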

A549 [7] = experiment: Induction of apoptosis in A549 cells assessed as LDH release at 40 uM after 48 hrs; format: functional, cell-based; conditions: Homo sapiens
Method in brief: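 Culture medium collected after 48 h treatment at 40 μM and assayed for LDH release, compared against an untreated control group; n = 3.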

A549 [8] = experiment: Reduction of cell viability of human A549 cells at 40 uM after 48 hrs by MTT assay; format: functional; method in brief: as §1
A549 [9] = experiment: Effect on cell morphology in human A549 cells assessed as cell shrinkage at 40 uM after 48 hrs; format: functional, cell-based
Method in brief: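 Cells exposed to 40 μM compound for 24 h and 48 h, then inspected under a phase contrast microscope for shrinkage. Untreated cells served as control.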

Compound	logP [1]	IC50 (A549 [2])	IC50 (A549 [4])	Activity (A549 [3])	Activity (A549 [5])	Activity (A549 [6])	Activity (A549 [7])	Activity (A549 [8])	Activity (A549 [9])
COc1ccc(-c2cc(C(=O)NN)n(Cc3ccc(Cl)nc3)n2)cc1	2.76	240 µM	–	–	–	–	–	–	–
COc1ccc(-c2cc(C(=O)NN)n(Cc3ccccc3)n2)cc1	2.87	550 µM	–	–	–	–	–	–	–
NNC(=O)c1cc(-c2ccccc2)nn1Cc1ccccc1	2.73	440 µM	–	–	–	–	–	–	–
NNC(=O)c1cc(-c2ccccc2)nn1Cc1ccc(Cl)nc1	2.52	224 µM	67.7 µM	–	–	–	–	–	–

Now from value to compound, other results behind:

logP [1]	IC50 (A549 [2])	IC50 (A549 [4])	Compound	Activity (A549 [3])	Activity (A549 [5])	Activity (A549 [6])	Activity (A549 [7])	Activity (A549 [8])	Activity (A549 [9])
4.6	49.9 µM	23.9 µM	COc1ccc(-c2cc(C(=O)NN)n(Cc3ccc(C(C)(C)C)cc3)n2)cc1	52%	6%	Active	Active	26%	–
4.94	68.3 µM	18.5 µM	CC(C)(C)c1ccc(Cn2nc(-c3ccc(Cl)cc3)cc2C(=O)NN)cc1	52%	13%	Active	Active	26%	–
3.24	232 µM	38.7 µM	NNC(=O)c1cc(-c2ccc(Cl)cc2)nn1Cc1ccccc1	–	–	–	–	–	–
4.49	66.2 µM	26.6 µM	CC(C)(C)c1ccc(Cn2nc(-c3ccccc3)cc2C(=O)NN)cc1	52%	15%	Active	Active	26%	Active
3.12	121 µM	30.2 µM	NNC(=O)c1cc(-c2ccc(Cl)cc2)nn1Cc1ccc(Cl)nc1	–	–	–	–	–	–
